Source: paper PMC3731742 (Journal of biomolecular screening, 2011)
pIC50: −log10 of the molar value. Values joined by “and” are separate entries in the source; they are usually repeats but may differ in a detail not shown here. Equal values may be shown once. Read-outs that look alike come from different tables or passages of the source.

Assays:
[1] = Compound aggregation in steady-state ATP assays; format: physicochemical; conditions: 20-μL steady-state ATP assay; previously observed in the laboratory
[2] = target: SV40 large T antigen ATPase activity (Simian virus 40, UniProt P03070); experiment: SV40 TAg ATPase primary assay; format: biochemical; conditions: 1% DMSO; for pIC50: 1536-well, ADP Hunter, 1 mM ATP
Chain of SV40 large T antigen ATPase activity (P03070 whole entry): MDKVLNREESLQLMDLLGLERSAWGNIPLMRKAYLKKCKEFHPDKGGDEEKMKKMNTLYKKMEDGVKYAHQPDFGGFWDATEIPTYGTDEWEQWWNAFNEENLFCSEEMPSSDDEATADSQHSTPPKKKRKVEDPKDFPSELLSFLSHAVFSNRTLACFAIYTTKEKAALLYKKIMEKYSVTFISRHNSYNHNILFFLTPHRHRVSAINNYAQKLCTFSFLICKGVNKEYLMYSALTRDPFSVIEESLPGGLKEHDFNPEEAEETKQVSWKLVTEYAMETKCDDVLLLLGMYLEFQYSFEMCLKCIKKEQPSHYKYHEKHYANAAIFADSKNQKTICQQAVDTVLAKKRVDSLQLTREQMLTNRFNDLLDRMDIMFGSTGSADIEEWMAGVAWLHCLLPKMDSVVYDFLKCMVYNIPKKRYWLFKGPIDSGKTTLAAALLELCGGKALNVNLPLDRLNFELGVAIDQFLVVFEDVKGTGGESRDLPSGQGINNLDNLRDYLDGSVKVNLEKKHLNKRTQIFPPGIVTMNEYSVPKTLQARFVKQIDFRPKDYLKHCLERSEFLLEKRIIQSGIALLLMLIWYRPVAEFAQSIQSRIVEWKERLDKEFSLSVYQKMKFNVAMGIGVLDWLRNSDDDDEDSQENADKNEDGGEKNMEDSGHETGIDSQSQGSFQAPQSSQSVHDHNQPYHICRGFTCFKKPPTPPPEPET
In short: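 Purified TAg (10.8 ng/well, added from 14.4 ng/µL) in 100 mM Tris-HCl pH 7.4, 20 mM KCl, 6 mM MgCl2, 0.1 mg/mL BSA; control added before enzyme, preincubated 30 min ambient; 5 mM ATP stock added, 120 min ambient; 1.25 µL reaction. ADP Hunter fluorescence, ex/em 530/590 nm bottom read. % inhibition normalized to median enzyme control and high-dose control wells.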

[3] = tested on: TAg; conditions: read-out: IC50 for MAL2-11B; ref 21 (Huryn et al.); cited from earlier work
[4] = tested on: Nuclear receptor ROR-gamma; conditions: PubChem; cited from earlier work
[5] = tested on: Aldehyde dehydrogenase 1; conditions: PubChem; cited from earlier work
[6] = tested on: Phosphopantetheinyl transferase; conditions: PubChem; cited from earlier work
[7] = tested on: SV40 virus; experiment: Cytoprotection assay with SV40 virus in BSC-40 cells; format: cell-based; conditions: 50 μM, BSC-40 cells + SV40, 120 h
[8] = tested on: Mint1; conditions: PubChem; cited from earlier work
[9] = tested on: TAg-dependent DNA replication; experiment: TAg-dependent DNA replication assay; format: biochemical, SV40; conditions: HeLa cell lysate, radiolabelled nucleotides
In short: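 TAg recruits replication machinery from HeLa cell lysate to copy a reporter plasmid carrying the SV40 origin, incorporating trace radiolabelled nucleotides over time. Test compound added at 30, 100 and 300 µM.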

[10] = tested on: Hydroxyprostaglandin dehydrogenase 15-(NAD) isoform 1; conditions: PubChem; cited from earlier work
[11] = tested on: Microtubule-associated protein tau; conditions: PubChem, tau aggregation; cited from earlier work
[12] = tested on: BSC-40 cells; experiment: Cytotoxicity in BSC-40 cells; format: cell-based, African green monkey; conditions: cells + compound only, 5 days

Question: With `CC1=C(C(=O)OCc2ccccc2)C(c2ccc(-c3ccccc3)cc2)NC(=O)N1CCCCCC(=O)O` (stereo not shown) [MAL2-11B, reference compound] as the compound, how does the “final concentration at which compound aggregation was observed” value [1] read?
Answer: > 300 µM

Question: And the “inhibition of TAg activity” value ([2]; MAL2-11B at 100 μM final, average)?
Answer: 80%

Question: And the pIC50 ([2]; read-out: IC50, inhibition of TAg ATPase activity in the primary assay)?
Answer: 4.71

Question: What about the pIC50 [3] of the same compound?
Answer: 4.30

Question: For `ClC(Cl)(c1nnnn1-c1ccccc1)c1nnnn1-c1ccccc1` [SID 85281215], which “identified as hit (inhibitor) against target” value (“identified as hit (inhibitor)” below) [4] is on record?
Answer: Nuclear receptor ROR-gamma

Question: What about the “identified as hit (inhibitor)” value [5] of the same compound?
Answer: Aldehyde dehydrogenase 1

Question: What about the “identified as hit (inhibitor)” value [6] of the same compound?
Answer: Phosphopantetheinyl transferase

Question: And the “sustained cell viability in the cytoprotection assay” value [7]?
Answer: 16%

Question: What about the “identified as hit (inhibitor)” value [8] of the same compound?
Answer: Mint1

Question: What about the “effect on TAg-dependent DNA replication at 300 μM” value [9] of the same compound?
Answer: DNA replication was absent

Question: What about the “identified as hit (inhibitor)” value [10] of the same compound?
Answer: Hydroxyprostaglandin dehydrogenase 15-(NAD) isoform 1

Question: What about the “identified as hit (inhibitor)” value [11] of the same compound?
Answer: Microtubule-associated protein tau

Question: What does the source list for `Nc1nc2ccc(S(=O)(=O)N3CCCCC3)cc2s1` [SID 85281217]?
Answer: identified as hit (inhibitor) against target [5]: Aldehyde dehydrogenase 1; identified as hit (inhibitor) against target [6]: Phosphopantetheinyl transferase; identified as hit (inhibitor) against target [8]: Mint1; identified as hit (inhibitor) against target [10]: Hydroxyprostaglandin dehydrogenase 15-(NAD) isoform 1; identified as hit (inhibitor) against target [11]: Microtubule-associated protein tau

Question: For `Cc1cc(C)c2c(=O)n(CC(=O)Nc3cccc(Cl)c3C)sc2n1` [SID 85281218], which “identified as hit (inhibitor)” value [4] is on record?
Answer: Nuclear receptor ROR-gamma

Question: What about the “identified as hit (inhibitor)” value [6] of the same compound?
Answer: Phosphopantetheinyl transferase

Question: What about the “identified as hit (inhibitor)” value [8] of the same compound?
Answer: Mint1

Question: What about the “identified as hit (inhibitor)” value [11] of the same compound?
Answer: Microtubule-associated protein tau

Question: Which “TC50 (50% toxic concentration)” value [12] does the source give for `CC(C)(c1ccc(O)cc1)c1ccc(O)cc1` [SID 92277586, Bisphenol A] here?
Answer: 7.94 µM

Question: And the pIC50 ([2]; IC50, inhibition of TAg ATPase activity in the primary assay)?
Answer: 4.39 and 4.38

Question: And the “effect on TAg-dependent DNA replication at 100 μM” value ([9]; 100 μM)?
Answer: some inhibition

Question: And the “effect on TAg-dependent DNA replication at 300 μM” value [9]?
Answer: complete inhibition
